For series [1], the target named is 5-hydroxytryptamine receptor 4 (Cavia porcellus, UniProt O70528). Description: Displacement of [3H]GR-113808 from 5HT4 receptor in guinea pig striatum membrane. It counts as cell membranes. An outline of the steps:
(§1)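 Guinea pig membranes (15 µg protein/mL) incubated 30 min at 37 °C with 0.6 nM [3H]GR113808 in 50 mM HEPES, pH 7.4, with fixed test concentrations. Nonspecific binding defined with 10 µM serotonin.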
In general terms: Displacement assays read how much labelled ligand stays bound in the presence of the test substance.

The target of series [2] is T1, 5-hydroxytryptamine receptor 3A (Homo sapiens, UniProt P46098).
T1 sequence (P46098 whole entry): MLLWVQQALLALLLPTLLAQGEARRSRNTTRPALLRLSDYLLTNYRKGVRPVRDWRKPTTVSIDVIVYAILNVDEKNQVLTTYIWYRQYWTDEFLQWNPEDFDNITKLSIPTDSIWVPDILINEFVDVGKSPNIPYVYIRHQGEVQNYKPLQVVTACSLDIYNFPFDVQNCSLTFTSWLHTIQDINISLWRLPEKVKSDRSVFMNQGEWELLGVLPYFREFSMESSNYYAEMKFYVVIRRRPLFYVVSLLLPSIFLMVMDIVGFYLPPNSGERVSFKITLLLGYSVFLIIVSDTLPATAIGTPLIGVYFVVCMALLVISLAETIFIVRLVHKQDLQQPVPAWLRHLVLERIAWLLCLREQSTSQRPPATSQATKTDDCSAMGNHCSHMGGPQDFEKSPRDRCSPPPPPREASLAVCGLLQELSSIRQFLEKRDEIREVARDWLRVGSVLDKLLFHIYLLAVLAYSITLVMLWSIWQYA
In words: Displacement of [3H]granisetron form 5HT3 receptor in hybrid […] cells. Format: cell-based. An outline of the steps:
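NG108-15 cell membranes (0.5 mg protein/mL) incubated 60 min at 25 °C with 1 nM [3H]granisetron in 50 mM Tris-HCl, pH 7.4, plus 25 mM NaCl. Percent inhibition measured at 10^-6 and 10^-7 M; for some compounds Ki calculated from 8–10-point inhibition curves (Ki ± SEM).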

Series [3] deals with Mus musculus. Description: Acute toxicity in NMRI mouse assessed as behavioral changes at 5 mg/kg, ip by CNS activity test. Particulars: in vivo. It counts as organism-based, Central nervous system. Set-up: dose 5 mg/kg, route intraperitoneal. An outline of the steps:
(§2)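 Male NMRI mice (20–24 g) given ip drug in saline (10 mL/kg), groups of 4. Behavioural and neurological changes scored against controls by a standardized observation technique at 30 min, 3 h and 24 h post-dose. Approximate LD50 derived from deaths counted at 24 h.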

Series [4] relates to Mus musculus. In words: Antinociceptive activity against acetic acid-induced writhing in NMRI mouse assessed as number of stretches at 30 mg/kg, ip by writhing test. Particulars: route intraperitoneal. It counts as functional. An outline of the steps:
(§3)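 Groups of 8 male NMRI mice (20–24 g). Compound or reference given ip in saline (10 mL/kg) 15 min before ip 0.6% aqueous acetic acid (10 mL/kg). Stretches (back arching, pelvic rotation, hind-limb extension) counted over 10 min, beginning 10 min after acid. ANOVA + Fisher PLSD versus control.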
Background: An intraperitoneal irritant provokes the stretching counted in writhing tests.

Series [5] concerns Mus musculus. In words: Acute toxicity in NMRI mouse assessed as behavioral changes at 25 mg/kg, ip by CNS activity test. Format: organism-based, Central nervous system. Set-up: dose 25 mg/kg, route intraperitoneal. Particulars: in vivo. An outline of the steps:
as §2

In series [6] the test system is Mus musculus. In words: Analgesic activity in NMRI mouse assessed as reaction time taken to lick fore paw at 8 mg/kg, ip after 15 mins of administration by hot plate test. Format: functional. Particulars: route intraperitoneal. An outline of the steps:
(§4)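 Hot plate at 55 °C, male NMRI mice (20–24 g), groups of 10. Drug given ip in saline (10 mL/kg). Baseline latency to forepaw licking taken twice before dosing, and mice had to respond within 4–12 s. Latency read at 15 and 30 min after injection, with a 30 s cutoff. Data as mean ± SEM, ANOVA plus Fisher PLSD.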

Series [7] relates to Mus musculus. Description: Analgesic activity in NMRI mouse assessed as reaction time taken to lick fore paw at 8 mg/kg, ip after 30 mins of administration by hot plate test. Format: functional. Particulars: route intraperitoneal. An outline of the steps:
as §4

The target of series [8] is T2, 5-hydroxytryptamine receptor 2C (Homo sapiens, UniProt P28335).
T2 sequence (P28335 whole entry): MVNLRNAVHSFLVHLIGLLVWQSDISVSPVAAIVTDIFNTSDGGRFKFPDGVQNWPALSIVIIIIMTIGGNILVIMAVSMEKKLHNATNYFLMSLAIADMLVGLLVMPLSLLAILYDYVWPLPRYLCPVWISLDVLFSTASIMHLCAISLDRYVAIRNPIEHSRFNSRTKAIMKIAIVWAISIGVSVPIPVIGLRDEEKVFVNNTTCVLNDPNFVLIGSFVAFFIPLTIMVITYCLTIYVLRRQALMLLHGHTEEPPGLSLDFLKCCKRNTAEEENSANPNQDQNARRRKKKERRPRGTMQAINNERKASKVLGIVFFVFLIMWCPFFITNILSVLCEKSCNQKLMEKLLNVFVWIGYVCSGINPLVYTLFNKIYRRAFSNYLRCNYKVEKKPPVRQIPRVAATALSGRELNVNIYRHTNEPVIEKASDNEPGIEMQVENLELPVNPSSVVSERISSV
Description: Displacement of [3H]mesulergine from human recombinant 5HT2C receptor.

In series [9] the target is 5-hydroxytryptamine receptor 2A (Homo sapiens, UniProt P28223). In words: Displacement of [3H]ketanserin form human recombinant 5HT2A receptor.
Chain of 5-hydroxytryptamine receptor 2A (P28223 whole entry): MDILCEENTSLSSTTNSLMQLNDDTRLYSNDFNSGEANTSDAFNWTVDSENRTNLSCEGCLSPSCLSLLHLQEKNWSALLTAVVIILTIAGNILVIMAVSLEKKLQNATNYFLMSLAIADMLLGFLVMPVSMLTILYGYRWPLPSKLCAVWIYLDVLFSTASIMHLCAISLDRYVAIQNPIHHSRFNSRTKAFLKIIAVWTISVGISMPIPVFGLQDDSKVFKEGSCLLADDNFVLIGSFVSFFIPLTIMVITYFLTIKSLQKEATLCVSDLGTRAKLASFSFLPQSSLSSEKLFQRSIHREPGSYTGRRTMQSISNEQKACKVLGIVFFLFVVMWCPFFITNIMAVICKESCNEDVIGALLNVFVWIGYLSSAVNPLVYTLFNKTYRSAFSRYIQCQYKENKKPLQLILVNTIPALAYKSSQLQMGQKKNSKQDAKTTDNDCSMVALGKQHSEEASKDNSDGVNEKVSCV
In series [10] the target is 5-hydroxytryptamine receptor 2B (Homo sapiens, UniProt P41595). Description: Displacement of [3H]mesulergine from human recombinant 5HT2B receptor.
Chain of 5-hydroxytryptamine receptor 2B (P41595 whole entry): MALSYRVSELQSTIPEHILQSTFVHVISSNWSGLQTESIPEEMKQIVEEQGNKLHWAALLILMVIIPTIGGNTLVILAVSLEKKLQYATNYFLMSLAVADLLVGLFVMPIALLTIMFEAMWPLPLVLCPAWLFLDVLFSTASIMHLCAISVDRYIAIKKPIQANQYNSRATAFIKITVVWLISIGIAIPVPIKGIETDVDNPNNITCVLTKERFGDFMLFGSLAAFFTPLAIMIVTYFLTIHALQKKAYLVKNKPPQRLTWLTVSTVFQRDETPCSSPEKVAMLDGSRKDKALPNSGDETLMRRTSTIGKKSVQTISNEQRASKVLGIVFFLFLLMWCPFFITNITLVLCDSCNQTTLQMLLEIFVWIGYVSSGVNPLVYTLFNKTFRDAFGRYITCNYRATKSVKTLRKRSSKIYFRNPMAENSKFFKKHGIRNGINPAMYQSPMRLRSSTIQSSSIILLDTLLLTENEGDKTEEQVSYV
Series [11] has as its target T3, 5-hydroxytryptamine receptor 1A (Homo sapiens, UniProt P08908).
T3 sequence (P08908 whole entry): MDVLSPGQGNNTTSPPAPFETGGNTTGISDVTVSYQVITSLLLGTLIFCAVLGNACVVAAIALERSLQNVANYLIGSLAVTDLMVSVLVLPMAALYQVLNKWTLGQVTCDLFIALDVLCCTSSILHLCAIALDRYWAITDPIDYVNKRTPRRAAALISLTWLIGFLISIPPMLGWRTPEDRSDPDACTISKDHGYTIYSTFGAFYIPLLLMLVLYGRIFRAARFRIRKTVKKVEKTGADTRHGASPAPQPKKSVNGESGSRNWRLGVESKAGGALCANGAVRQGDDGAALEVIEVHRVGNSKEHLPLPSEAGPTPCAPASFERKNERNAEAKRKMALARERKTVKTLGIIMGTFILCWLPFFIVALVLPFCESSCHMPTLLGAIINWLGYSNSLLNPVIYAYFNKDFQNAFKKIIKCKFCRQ
In words: Displacement of [3H]8OH-DPAT from human recombinant 5HT1A receptor.

Series [12] concerns the target 5-hydroxytryptamine receptor 6 (Homo sapiens, UniProt P50406). Description: Displacement of [3H]LSD form human recombinant 5HT6 receptor. An outline of the steps:
(§5)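 Membranes from sf9 cells expressing human 5-HT6 (14 µg/mL) or 5-HT7 (38 µg/mL) incubated 90 min at 27 °C with 2 nM [3H]LSD in 50 mM Tris-HCl containing 10 mM MgSO4 and 0.5 mM EDTA. Nonspecific binding defined with clozapine (10 and 250 µM).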

The target in series [13] is 5-hydroxytryptamine receptor 4 (Cavia porcellus) (UniProt O70528). In words: Displacement of [3H]GR-113808 from 5HT4 receptor in guinea pig striatum membrane at 10 nM. It counts as cell membranes. An outline of the steps: as §1
Chain of 5-hydroxytryptamine receptor 4 (Cavia porcellus) (O70528 whole entry): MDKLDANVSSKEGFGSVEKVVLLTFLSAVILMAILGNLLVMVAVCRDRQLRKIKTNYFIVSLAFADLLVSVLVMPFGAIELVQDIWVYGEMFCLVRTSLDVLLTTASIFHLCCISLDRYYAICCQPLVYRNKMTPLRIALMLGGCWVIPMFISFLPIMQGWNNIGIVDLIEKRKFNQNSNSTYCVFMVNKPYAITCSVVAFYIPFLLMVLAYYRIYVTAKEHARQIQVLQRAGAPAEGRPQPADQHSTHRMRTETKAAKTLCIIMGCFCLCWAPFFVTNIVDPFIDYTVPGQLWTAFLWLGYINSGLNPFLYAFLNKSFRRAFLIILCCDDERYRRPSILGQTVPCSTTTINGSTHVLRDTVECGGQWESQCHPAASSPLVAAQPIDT
Series [14] deals with T1, 5-hydroxytryptamine receptor 3A. In words: Displacement of [3H]granisetron from human recombinant 5HT3 receptor.
For series [15], the target named is 5-hydroxytryptamine receptor 4 (Cavia porcellus) (UniProt O70528). In words: Displacement of [3H]GR-113808 from 5HT4 receptor in guinea pig striatum membrane at 1 uM. Format: cell membranes. An outline of the steps:
as §1

In series [16] the target is 5-hydroxytryptamine receptor 7 (Homo sapiens, UniProt P34969). In words: Displacement of [3H]LSD form human recombinant 5HT7 receptor. An outline of the steps: as §5
Chain of 5-hydroxytryptamine receptor 7 (P34969 whole entry): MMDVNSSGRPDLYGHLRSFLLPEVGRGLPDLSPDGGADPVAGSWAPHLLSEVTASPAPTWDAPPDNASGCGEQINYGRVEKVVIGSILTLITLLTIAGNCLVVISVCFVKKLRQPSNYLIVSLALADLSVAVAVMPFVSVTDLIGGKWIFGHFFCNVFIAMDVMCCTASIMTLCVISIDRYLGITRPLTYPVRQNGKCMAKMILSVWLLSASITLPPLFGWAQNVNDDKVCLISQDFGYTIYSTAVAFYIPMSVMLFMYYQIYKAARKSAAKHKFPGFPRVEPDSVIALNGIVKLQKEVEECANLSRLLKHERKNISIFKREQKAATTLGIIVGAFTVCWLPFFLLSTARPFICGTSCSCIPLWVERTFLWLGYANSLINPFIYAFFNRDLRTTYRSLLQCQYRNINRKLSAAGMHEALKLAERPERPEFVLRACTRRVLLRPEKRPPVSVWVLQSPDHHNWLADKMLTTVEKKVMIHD
The test system of series [17] is Mus musculus. In words: Antinociceptive activity against acetic acid-induced writhing in NMRI mouse assessed as number of stretches at 5 mg/kg, ip by writhing test. Format: functional. Particulars: route intraperitoneal. An outline of the steps:
as §3

Series [18] addresses 5-hydroxytryptamine receptor 4 (Homo sapiens, UniProt Q13639). Description: Binding affinity at 5HT4 receptor.
For series [19], the system named is Mus musculus. Description: Antinociceptive activity against acetic acid-induced writhing in NMRI mouse assessed as number of stretches at 1 mg/kg, ip by writhing test. Particulars: route intraperitoneal. Format: functional. An outline of the steps:
as §3

Series [20] relates to Mus musculus. In words: Antinociceptive activity against acetic acid-induced writhing in NMRI mouse assessed as number of stretches at 0.1 mg/kg, ip by writhing test. It counts as functional. Particulars: route intraperitoneal. An outline of the steps: as §3
Series [21] relates to Mus musculus. Description: Antinociceptive activity against acetic acid-induced writhing in NMRI mouse assessed as number of stretches at 0.01 mg/kg, ip by writhing test. Format: functional. Particulars: route intraperitoneal. An outline of the steps: as §3
Series [22] concerns the target T1, 5-hydroxytryptamine receptor 3A. In words: Binding affinity at 5HT3 receptor.
The test system of series [23] is Mus musculus. Description: Inhibition of scopolamine-induced immediate working memory deficit in NMRI mouse at 1 mg/kg, ip by Y-maze test relative to control. Particulars: route intraperitoneal. Format: functional. The arrangement: scale not given: the % may be the effect or the level left. An outline of the steps:
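Spontaneous alternation in male NMRI mice. Scopolamine 1 mg/kg ip in saline induces the working-memory deficit; groups are saline+saline, saline+scopolamine, drug+saline and drug+scopolamine. Alternation % = actual alternations/(total arm entries − 2) × 100. ANOVA plus Fisher PLSD, p<0.05.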

Data on eleven compounds can be found in ChEMBL document CHEMBL1153939, “Novel antagonists of serotonin-4 receptors: synthesis and biological evaluation of pyrrolothienopyrazines” (Bioorg Med Chem, 2009).

Chain of 5-hydroxytryptamine receptor 4 (Cavia porcellus, UniProt O70528) (O70528 whole entry): as the sequence (O70528 whole entry) above
Chain of 5-hydroxytryptamine receptor 6 (P50406 whole entry): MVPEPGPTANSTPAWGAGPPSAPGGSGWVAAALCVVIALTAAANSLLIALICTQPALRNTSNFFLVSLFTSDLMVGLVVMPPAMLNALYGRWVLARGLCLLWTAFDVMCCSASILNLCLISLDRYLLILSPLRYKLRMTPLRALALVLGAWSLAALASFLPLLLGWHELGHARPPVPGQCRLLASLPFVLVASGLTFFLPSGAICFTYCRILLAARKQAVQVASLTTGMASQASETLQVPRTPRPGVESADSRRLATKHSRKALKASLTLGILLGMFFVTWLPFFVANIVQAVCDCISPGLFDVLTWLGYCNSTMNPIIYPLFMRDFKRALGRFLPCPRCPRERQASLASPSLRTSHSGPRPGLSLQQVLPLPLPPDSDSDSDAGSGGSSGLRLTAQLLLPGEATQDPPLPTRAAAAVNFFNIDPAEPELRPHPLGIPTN
Chain of 5-hydroxytryptamine receptor 4 (Homo sapiens, UniProt Q13639) (Q13639 whole entry): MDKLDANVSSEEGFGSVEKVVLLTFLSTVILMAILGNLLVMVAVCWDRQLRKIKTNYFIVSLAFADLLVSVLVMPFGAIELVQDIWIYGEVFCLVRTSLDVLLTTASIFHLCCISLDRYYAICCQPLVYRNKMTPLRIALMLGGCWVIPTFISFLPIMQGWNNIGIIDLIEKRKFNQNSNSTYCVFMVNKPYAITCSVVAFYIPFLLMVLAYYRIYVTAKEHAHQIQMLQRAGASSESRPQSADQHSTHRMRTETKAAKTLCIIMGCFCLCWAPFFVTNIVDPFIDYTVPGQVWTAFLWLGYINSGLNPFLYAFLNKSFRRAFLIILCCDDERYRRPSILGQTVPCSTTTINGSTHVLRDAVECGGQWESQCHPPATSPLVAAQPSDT

With `c1ccc(CN2CCN(c3nc4ccsc4n4cccc34)CC2)cc1`, the 50% inhibitory concentration (IC50) (in general, the midpoint of a concentration-inhibition curve) in [1] was > 10000 nM; in series [2], 1.41 nM.

For `OCCN1CCN(CCCN2c3ccccc3Sc3ccc(Cl)cc32)CC1` [PERPHENAZINE], in the series with Mus musculus [3], the Activity entry is given as “Toxic”.

With `CC(=O)Oc1ccccc1C(=O)O` [ASPIRIN], the Activity in the series with Mus musculus [4] is reported as 8.3.

Take `COC(=O)C(c1ccccc1)C1CCCCN1` (configuration not stated) [METHYLPHENIDATE]: in the series on Mus musculus [5], the Activity result is recorded as “Toxic”.

On to `CN1CC[C@]23c4c5ccc(O)c4O[C@H]2[C@@H](O)C=C[C@H]3[C@H]1C5` [MORPHINE], for which the Time with Mus musculus [6] is 30 s; in the series on Mus musculus [7] it was 26 s.

As to `CCCCN1CCC(COc2nc3ccsc3n3cccc23)CC1`, affinity in series [1] was put at a Ki of 20.9 nM. In addition, the IC50 is 29500 nM in [8]; 166 nM in [9]; 52.5 nM in [10]; 5250 nM in series [11]; > 10000 nM in series [12]; > 10000 nM in [14]. Also, the IC50 in [16] is > 1000 nM. Moreover, the inhibition (commonly the relative decrease from the control value, in per cent) was 31% in [13] and 100% in series [15].

As to `CN1C(C(=O)Nc2ccccn2)=C(O)c2ccccc2S1(=O)=O` [PIROXICAM], the Activity in the series with Mus musculus [17] was found to be 2.2.

Regarding `Cn1cc(C(=O)OCC2CCN(CCNS(C)(=O)=O)CC2)c2ccccc21`, the Ki (in general, a measure of affinity in units of concentration, obtained from inhibition or displacement) in [18] is 0.158 nM; in [22], > 10000 nM. Besides, the Activity with Mus musculus [19] is listed as 14.3; with Mus musculus [20], 14.8; with Mus musculus [21], 21.1.

In the series on Mus musculus [23], `COC(=O)C1=CCCN(C)C1` [ARECOLINE] came in with an Activity of 64%.

`CCN1CCC(COc2nc3ccsc3n3cccc23)CC1` had a Ki in series [1] of 19.1 nM. Further, the half-inhibitory concentration (IC50) in series [8] was 5620 nM; in [9], 8130 nM; in series [10], 9.77 nM; in series [11], > 100000 nM; in [12] it was > 10000 nM; in series [14] it was > 1000 nM. In [16], the IC50 is > 1000 nM. Further, the inhibition in series [13] turned out to be 42%; in series [15], 84%.

As to `COc1[nH]c2ccc(F)cc2c1C(=O)OCC1CCN(CCNS(C)(=O)=O)CC1`, the Activity is given as 12.9 with Mus musculus [19], 13.2 in the series on Mus musculus [20] and 19.1 with Mus musculus [21].
